Experimental data from PubChem BioAssay.
Records with an inconclusive call do not appear.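 Rule for the calls, unless noted: active = viability at or below 27.92% in each of two runs, the all-compound median minus 4 SD; inconclusive = no clear call, values can overlap the other calls; inactive = the rest.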

What was measured:
[1] = S. cerevisiae growth inhibition in permissive medium (OD615), pilot counter-assay for S. cerevisiae lifespan shortening project, permissive growth control (AID 705;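 active = growth inhibition above 25% in both replicates, a cutoff set 3 SD above the mean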); details: OD615, 24 h, at 10 µM, hits give high values
How it was run: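 System: Engineered DeaD yeast | Buffer or medium: SC raffinose/galactose permissive medium | Incubation: Cells pre-grown 4 h, then 24 h compound exposure, 30 °C humidified | Measured by: Absorbance (optical density) at 615 nm | Read-out: Reduction in yeast growth (OD615)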

[2] = S. cerevisiae growth inhibition in restrictive medium, OD615, pilot screen, restrictive growth control, yeast lifespan reduction project (AID 706;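 active = growth inhibition above a set limit, 3 SD over mean compound inhibition, in both replicates, cut at about 43% in these data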;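 note: modified DeaD lifespan yeast strain shifted to restrictive glucose medium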); details: OD615, 48 h, at 10 µM, hits give high values
How it was run: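 Material: modified S. cerevisiae; Medium: glucose-based CSMM-D restrictive medium; Compound dosing: one concentration, 10 µM final, 0.25% DMSO; Incubation: 48 h compound exposure at 30 °C; Measured by: OD615.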

[3] = doxorubicin toxicity protection in MRP-1 cells – H69AR cells, CellTiter-Glo, duplicate, MRP-1 activator project, pilot screen (AID 807;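 active = viability increase at or above a cutoff of the median across tested compounds plus 3 SD, cut at about 8.5% in these data, passing the limit was not always enough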;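 note: compound pretreatment 18-22 h then 72 h combined with doxorubicin; 0% = doxorubicin alone and 100% = vehicle without doxorubicin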); details: H69AR viability with doxorubicin, CellTiter-Glo luminescence; at 10 µM; hits give high values
[4] = viability of HCT116 without oncogenic beta-catenin – human colon tumor cells, pilot screen (AID 823;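 active = cell viability at or below a set limit in both duplicate runs, the limit being the all-compound median minus 4 SD, cut at about 23% in these data, passing the limit was not always enough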;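 note: 0% = wells killed by 20 µM Hyamine and 100% = untreated DMSO cell wells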); details: HCT116 beta-catenin knockout viability, CellTiter-Glo, 60 h; at 10 µM; hits give low values
[5] = viability of PTEN-null HCT116 cells – cell-based, HCT116 clonal line, CellTiter-Glo, pilot screen (AID 824); details: HCT116 PTEN-deleted viability, 60 h, at 10 µM, hits give low values;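 note: 0% = 20 µM Hyamine control and 100% = vehicle cell control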
[6] = RAM pathway blockade in budding yeast – dse1pr::URA3 reporter, 5-FOA selection, pilot screen (AID 869;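 active = inhibition over a set limit, the all-compound mean plus 3 SD, in both replicate runs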;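 note: 0% = DMSO wells with no growth and 100% = 10 µM 1-NA-PP1 with full growth; RAM network block rescues cells from 5-FOA so hits raise OD615 growth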); details: S. cerevisiae dse1pr::URA3 5-FOA growth, OD615, 2 d; at 10 µM; hits give high values; strain carries analog-sensitive mutant Cbk1 kinase
[7] = RAM signaling pathway blockade in yeast – S. cerevisiae, Pdr1DBD-CYC8 efflux-inhibited sensitized strain, primary screen (AID 1298;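 active = RAM network inhibition above 8.4% in each of two replicates, 3 SD over the compound average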;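 note: 0% = DMSO untreated cells without growth and 100% = 10 µM 1-NA-PP1 full growth; higher means more yeast growth rescued from 5-FOA killing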); details: S. cerevisiae cbk1-as DSE1-URA3 strain, 5-FOA growth OD615, 2 d; at 50 µM; hits give high values

O=C(NC(C(=O)c1ccccc1)N1CCCCC1)c1ccccc1 (stereo not drawn)
inactive: growth inhibition [1] -8.09% | growth inhibition [2] -3.47% | viability increase [3] -2.31% | viability [4] 91.2% | viability [5] 98% | inhibition [6] -0.65% | RAM network inhibition [7] 1.67%

CCOC(=O)C1=C(C)NC(=O)NC1c1ccc(OCC(=O)Nc2ccccc2)c(OC)c1 (stereo not drawn)
inactive: growth inhibition [1] -2.03% | growth inhibition [2] -26% | viability increase [3] -1.88% | viability [4] 102% | viability [5] 95% | inhibition [6] 2.01% | RAM network inhibition [7] 0.32%

CCNc1nc2c(c(=O)[nH]c(=O)n2C)n1CC(C)C
inactive: growth inhibition [1] -5.42% | growth inhibition [2] -2.34% | viability increase [3] -2.15% | viability [4] 106% | viability [5] 100% | inhibition [6] 0.05% | RAM network inhibition [7] 2.92%

CCC(C)NC(=O)CN(c1ccc2c(c1)OCO2)S(=O)(=O)c1c(C)n[nH]c1C (stereo not drawn)
inactive: growth inhibition [1] -12.1% | growth inhibition [2] -7.16% | viability increase [3] -1.79% | viability [4] 107% | viability [5] 99.4% | inhibition [6] 1.34% | RAM network inhibition [7] 2.93%

CC(CCc1ccccc1)NC(=O)CSc1nnnn1C (stereo not drawn)
inactive: growth inhibition [1] -6.04% | growth inhibition [2] -18.6% | viability increase [3] -1.52% | viability [4] 101% | viability [5] 101% | inhibition [6] 1.61% | RAM network inhibition [7] 4.5%

Cc1cc(Nc2ncc(Cl)cc2Cl)n(-c2ccccn2)n1
inactive: growth inhibition [1] -1.14% | growth inhibition [2] 3.23% | viability increase [3] -5.35% | viability [4] 89.3% | viability [5] 76.5% | inhibition [6] 1.93% | RAM network inhibition [7] 4.08%

CCN(CC)CCN1C(=O)C2C3c4ccccc4C(c4ccccc43)C2C1=O (stereo not drawn)
inactive: growth inhibition [1] -2.27% | growth inhibition [2] -2.01% | viability increase [3] -2.46% | viability [4] 96.5% | viability [5] 95.4% | inhibition [6] 0.035% | RAM network inhibition [7] 1.71%

O=C(CCCOc1ccccc1)NCC1CCCO1 (stereo not drawn)
inactive: growth inhibition [1] -3.87% | growth inhibition [2] -6.75% | viability increase [3] -2.68% | viability [4] 96.5% | viability [5] 91.5% | inhibition [6] 4.06% | RAM network inhibition [7] 0.83%

CCn1c(CNC(=O)C23CC4CC(CC(C4)C2)C3)nnc1SCC(=O)Nc1nnc(C)s1
inactive: growth inhibition [1] 2.36% | growth inhibition [2] 24.3% | viability increase [3] 0.62% | viability [4] 96.7% | viability [5] 96.9% | inhibition [6] 2.5% | RAM network inhibition [7] 2.71%

CN(C)c1ccnc2sc(C(=O)NCc3ccccc3)c(N)c12
inactive: growth inhibition [1] -17.2% | growth inhibition [2] 17.5% | viability increase [3] -2.17% | viability [4] 81.3% | viability [5] 78.7% | inhibition [6] 2.11% | RAM network inhibition [7] 1.39%

CNC(=O)c1c[nH]n2c(=O)c(Cc3ccccc3F)c(C)nc12
inactive: growth inhibition [1] -2.95% | growth inhibition [2] -3.94% | viability increase [3] -0.89% | viability [4] 87.7% | viability [5] 91.6% | inhibition [6] 1.17% | RAM network inhibition [7] 3.18%

CCOC(=O)c1cnc2ccc(Br)cc2c1NCC(C)O (stereo not drawn)
inactive: growth inhibition [1] -11.9% | growth inhibition [2] -9.36% | viability increase [3] -4.28% | viability [4] 91.4% | viability [5] 89.2% | inhibition [6] 1.19% | RAM network inhibition [7] 2.79%

O=C(O)[C@H](Cc1ccccc1)N1Cc2ccccc2C1=O
inactive: growth inhibition [1] -4.39% | growth inhibition [2] -15% | viability increase [3] -2.35% | viability [4] 95.3% | viability [5] 97.4% | inhibition [6] 1.4% | RAM network inhibition [7] 1.15%

NC(=O)CSc1nnc(Cn2c(=O)sc3ccccc32)n1-c1ccccc1
inactive: growth inhibition [1] -6.81% | growth inhibition [2] -0.84% | viability increase [3] -0.83% | viability [4] 98.5% | viability [5] 96.8% | inhibition [6] 2.02% | RAM network inhibition [7] 2.47%

Cc1ccc(N2CC(C(=O)Nc3cccc(F)c3)CC2=O)cc1 (stereo not drawn)
inactive: growth inhibition [1] -13.3% | growth inhibition [2] -5.71% | viability increase [3] 0.09% | viability [4] 90.6% | viability [5] 103% | inhibition [6] -0.185% | RAM network inhibition [7] 8.04%

CC(=O)C1=C(C)NC(SCC(=O)c2ccccc2)=C(C#N)C1c1ccco1 (stereo not drawn)
inactive: growth inhibition [1] -3.25% | growth inhibition [2] 21.2% | viability increase [3] -6.35% | viability [4] 55% | viability [5] 56% | inhibition [6] 1.5% | RAM network inhibition [7] 3.37%

O=C(Nc1ccccc1)c1ccc(S(=O)(=O)N2CCCCC2)cc1
inactive: growth inhibition [1] 3.41% | growth inhibition [2] -0.37% | viability increase [3] 0.95% | viability [4] 97.8% | viability [5] 82.5% | inhibition [6] 0.395% | RAM network inhibition [7] 2.23%

Cc1cc(NC(=O)c2cc(-c3cccs3)nc3ccccc23)no1
inactive: growth inhibition [1] 3.04% | growth inhibition [2] -5.12% | viability increase [3] -6.62% | viability [4] 29.3% | viability [5] 30.9% | inhibition [6] 2.11% | RAM network inhibition [7] 8.27%

COc1ccc(S(=O)(=O)Cc2ccc(C(=O)N3CCc4ccccc4C3)o2)cc1
inactive: growth inhibition [1] -5.74% | growth inhibition [2] -5.21% | viability increase [3] -0.44% | viability [4] 92.7% | viability [5] 94.1% | inhibition [6] 0.315% | RAM network inhibition [7] 7.28%

Cc1ccc(N2CCN(C(=O)c3ccccc3F)CC2)c(C)c1
inactive: growth inhibition [1] -12.4% | growth inhibition [2] -14.5% | viability increase [3] 2.73% | viability [4] 93.3% | viability [5] 91% | inhibition [6] -0.61% | RAM network inhibition [7] 4.91%

CN(Cc1ccco1)C(=O)C(Cc1ccccc1)NS(=O)(=O)c1ccc2c(c1)CCC(=O)N2 (stereo not drawn)
inactive: growth inhibition [1] -11.9% | growth inhibition [2] -12.3% | viability increase [3] -4.4% | viability [4] 94.9% | viability [5] 84.4% | inhibition [6] 2.2% | RAM network inhibition [7] 3.45%

Cc1ccc(CNC(=O)CN(C)S(=O)(=O)c2cccc3cccnc23)cc1
inactive: growth inhibition [1] -2.75% | growth inhibition [2] 6.15% | viability increase [3] -1.21% | viability [4] 99.4% | viability [5] 92.9% | inhibition [6] 2.25% | RAM network inhibition [7] -1.33%

CC(=NCc1cccnc1)C1=C(O)c2ccccc2C1=O
inactive: growth inhibition [1] -0.03% | growth inhibition [2] 9.76% | viability increase [3] -0.85% | viability [4] 97.2% | viability [5] 96.4% | inhibition [6] 0.665% | RAM network inhibition [7] -0.3%

Cc1ccc(S(=O)(=O)CC(C)N2CCOCC2)c(S(=O)(=O)CC(C)N2CCOCC2)c1 (stereo not drawn)
inactive: growth inhibition [1] -6.09% | growth inhibition [2] -0.82% | viability increase [3] 1.48% | viability [4] 97% | viability [5] 94.4% | inhibition [6] 0.7% | RAM network inhibition [7] 1.89%
